# Experimental data: ChEMBL document CHEMBL1123678, “Octahydropyrazino[2',3':3,4]pyrido[1,2-a]indoles. A new class of potent antihypertensive agents” (1987)
# The source made the active and inactive calls. The calls are words filed in the database; no cut-off is given here.
# What was measured:
# Rattus norvegicus [1] = assay: Antihypertensive activity was determined in cannulated spontaneously hypertensive rats(SHR) and heart rate response was reported to reduce by 10-25% after 4 hr at a peroral dose of 5 mg/kg; assay type: functional, organism-based; parameters: dose 5 mg/kg
# Rattus norvegicus [2] = assay: Vasopressor responses to epinephrine as a measure of the alpha-1-adrenoceptor blocking activity at 50 mg/kg administered orally was reported to be antagonized; assay type: functional, organism-based; parameters: dose 50 mg/kg
# Rattus norvegicus [3] = assay: Antihypertensive activity was determined in cannulated spontaneously hypertensive rats(SHR) and heart rate response was reported to be reduce by 10-25% after 4 hr at a dose of 50 mg/kg; assay type: functional, organism-based; parameters: dose 50 mg/kg
# Rattus norvegicus [4] = assay: Antihypertensive activity was determined in cannulated spontaneously hypertensive rats(SHR) and heart rate response was reported to reduce by 10-25% after 4 hr at a peroral dose of 10 mg/kg; assay type: functional, organism-based; parameters: dose 10 mg/kg
# Rattus norvegicus [5] = assay: Vasopressor responses to epinephrine as a measure of the alpha-1-adrenoceptor blocking activity at 10 mg/kg administered orally was reported to be reversed; assay type: functional, organism-based; parameters: dose 10 mg/kg
# Rattus norvegicus [6] = assay: Antihypertensive activity was determined in cannulated spontaneously hypertensive rats(SHR) and maximum decrease of mean arterial blood pressure (MABP) at 10 mg/kg oral dose; assay type: functional, Artery
# Procedure, shortened: (§1)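 Cannulated SHR given compound by gastric gavage in 0.5% methylcellulose (5 mL/kg), doses 0.1–50 mg/kg, 4–8 animals per dose, after 1-h equilibration. MABP recorded for 4 h; maximal % decrease reported with time to peak effect. Significance by two-way analysis of variance.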
# Rattus norvegicus [7] = assay: Vasopressor responses to epinephrine as a measure of the alpha-1-adrenoceptor blocking activity at 10 mg/kg administered orally was reported to have no change; assay type: functional, organism-based; parameters: dose 10 mg/kg
# Rattus norvegicus [8] = assay: Antihypertensive activity was determined in cannulated spontaneously hypertensive rats(SHR) and activity rating was given with respect to MABP values at 25 mg/kg oral dose;lowering MABP by 20-30% at 5 mg/kg and by 10-20% at 1-2.5 mg/kg; assay type: functional, organism-based
# Procedure, shortened: (§2)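 Cannulated SHR dosed orally (gavage) in 0.5% methylcellulose, 5 mL/kg; 4–8 rats per dose. MABP monitored 4 h, maximal change taken. Rating scale: 0 = no significant activity at 50 mg/kg, stepping up to 6 = MABP fall >40% at 10 mg/kg and 10–20% at 0.25–1 mg/kg, based on % MABP decreases at set doses.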
# Rattus norvegicus [9] = assay: Antihypertensive activity was determined in cannulated spontaneously hypertensive rats(SHR) and maximum decrease of mean arterial blood pressure (MABP) at 2.5 mg/kg oral dose; assay type: functional, Artery; procedure, shortened: as §1
# Rattus norvegicus [10] = assay: Antihypertensive activity was determined in cannulated spontaneously hypertensive rats(SHR) and maximum decrease of mean arterial blood pressure (MABP) at 25 mg/kg oral dose; assay type: functional, Artery; procedure, shortened: as §1
# Rattus norvegicus [11] = assay: Antihypertensive activity was determined in cannulated spontaneously hypertensive rats(SHR) and maximum decrease of mean arterial blood pressure (MABP) at 5 mg/kg oral dose; assay type: functional, Artery; procedure, shortened: as §1
# Rattus norvegicus [12] = assay: Antihypertensive activity was determined in cannulated spontaneously hypertensive rats(SHR) and marked bradycardia was reported at a dose of 25 mg/kg; assay type: functional, organism-based; parameters: dose 25 mg/kg
# Rattus norvegicus [13] = assay: Vasopressor responses to epinephrine as a measure of the alpha-1-adrenoceptor blocking activity at 2.5 mg/kg administered orally was reported to be antagonized; assay type: functional, organism-based; parameters: dose 2.5 mg/kg; conditions: filed as antagonist
# Rattus norvegicus [14] = assay: Vasopressor responses to epinephrine as a measure of the alpha-1-adrenoceptor blocking activity at 25 mg/kg administered orally was reported to be antagonized; assay type: functional, organism-based; parameters: dose 25 mg/kg; conditions: filed as antagonist
# Rattus norvegicus [15] = assay: Vasopressor responses to epinephrine as a measure of the alpha-1-adrenoceptor blocking activity at 5 mg/kg administered orally was reported to be antagonized; assay type: functional, organism-based; parameters: dose 5 mg/kg; conditions: filed as antagonist
# Rattus norvegicus [16] = assay: Antihypertensive activity was determined in cannulated spontaneously hypertensive rats(SHR) and maximum decrease of mean arterial blood pressure (MABP) at 0.5 mg/kg oral dose; assay type: functional, Artery; procedure, shortened: as §1
# Rattus norvegicus [17] = assay: Antihypertensive activity was determined in cannulated spontaneously hypertensive rats(SHR) and maximum decrease of mean arterial blood pressure (MABP) at 1 mg/kg oral dose; assay type: functional, Artery; procedure, shortened: as §1
# Rattus norvegicus [18] = assay: Antihypertensive activity was determined in cannulated spontaneously hypertensive rats(SHR) and activity rating was given with respect to MABP values at 10 mg/kg oral dose;a decrease of MABP by >40% at 10 mg/kg and by 10-207; assay type: functional, organism-based; procedure, shortened: as §2
# Rattus norvegicus [19] = assay: Antihypertensive activity was determined in cannulated spontaneously hypertensive rats(SHR) and maximum decrease of mean arterial blood pressure (MABP) at 50 mg/kg oral dose; assay type: functional, Artery; procedure, shortened: as §1
# Rattus norvegicus [20] = assay: Antihypertensive activity was determined in cannulated spontaneously hypertensive rats(SHR) and marked bradycardia was reported at a dose of 50 mg/kg; assay type: functional, organism-based; parameters: dose 50 mg/kg
# Rattus norvegicus [21] = assay: Vasopressor responses to epinephrine as a measure of the alpha-1-adrenoceptor blocking activity at 25 mg/kg administered orally was reported to have no change; assay type: functional, organism-based; parameters: dose 25 mg/kg
# Rattus norvegicus [22] = assay: Antihypertensive activity was determined in cannulated spontaneously hypertensive rats(SHR) and marked bradycardia was reported at a dose of 10 mg/kg; assay type: functional, organism-based; parameters: dose 10 mg/kg
# Rattus norvegicus [23] = assay: Vasopressor responses to epinephrine as a measure of the alpha-1-adrenoceptor blocking activity at 1 mg/kg administered orally was reported to be reversed; assay type: functional, organism-based; parameters: dose 1 mg/kg
# Rattus norvegicus [24] = assay: Vasopressor responses to epinephrine as a measure of the alpha-1-adrenoceptor blocking activity at 2.5 mg/kg administered orally was reported to be reversed; assay type: functional, organism-based; parameters: dose 2.5 mg/kg
# Rattus norvegicus [25] = assay: Antagonism of vasopressor responses to epinephrine as a measure of the alpha-1-adrenoceptor blocking activity at 10 mg/kg administered orally was reported to have no change; assay type: functional, organism-based; parameters: dose 10 mg/kg
# Rattus norvegicus [26] = assay: Vasopressor responses to epinephrine as a measure of the alpha-1-adrenoceptor blocking activity at 0.5 mg/kg administered orally was reported to be antagonized; assay type: functional, organism-based; parameters: dose 0.5 mg/kg
compound,measurement,setting,value
Cc1c2n(c3ccccc13)CCC1C2N(C)CCN1C (configuration not stated),HR,Rattus norvegicus [1],Heart rate response was reported to reduce by 10-25% after 4 hr at a peroral dose of 10 mg/kg
same,Activity,Rattus norvegicus [2],Vasopressor response antagonized
same,HR,Rattus norvegicus [3],Heart rate response was reported to be reduce by 10-25% after 4 hr at a dose of 50 mg/kg
same,HR,Rattus norvegicus [4],Heart rate response was reported to reduce by 10-25% after 4 hr at a peroral dose of 10 mg/kg
same,Activity,Rattus norvegicus [5],Vasopressor response reversed
Cc1c2n(c3ccccc13)CCC1C2NCCN1CCOc1ccccc1 (configuration not stated),Decrease in MABP,Rattus norvegicus [6],7%
same,Activity,Rattus norvegicus [7],inactive
O=C(NC1CCN(CCc2c[nH]c3ccccc23)CC1)c1ccccc1 [INDORAMIN],Activity rating,Rattus norvegicus [8],Active
same,Decrease in MABP,Rattus norvegicus [9],12%
same,Decrease in MABP,Rattus norvegicus [10],40%
same,Decrease in MABP,Rattus norvegicus [11],29%
same,HR,Rattus norvegicus [1],Active
same,HR,Rattus norvegicus [12],Active
same,Activity,Rattus norvegicus [13],Antagonist
same,Activity,Rattus norvegicus [14],Antagonist
same,Activity,Rattus norvegicus [15],Antagonist
COc1cc2nc(N3CCN(C(=O)c4ccco4)CC3)nc(N)c2cc1OC [PRAZOSIN],Decrease in MABP,Rattus norvegicus [16],35%
same,Decrease in MABP,Rattus norvegicus [6],49%
same,Decrease in MABP,Rattus norvegicus [17],46%
same,Activity rating,Rattus norvegicus [18],Active
Br.Br.CCN1CCNC2c3c(C)c4ccccc4n3CCC21 (configuration not stated),Decrease in MABP,Rattus norvegicus [6],23%
same,Decrease in MABP,Rattus norvegicus [10],26%
same,Decrease in MABP,Rattus norvegicus [19],31%
same,HR,Rattus norvegicus [20],Heart rate response was reported to reduce by 10-25% after 4 hr at a peroral dose of 25 mg/kg
same,Activity,Rattus norvegicus [21],inactive
same,Activity,Rattus norvegicus [2],Vasopressor response antagonized
same,Activity,Rattus norvegicus [7],inactive
Br.CCCN1CCN(C(C)C)C2CCn3c(c(C)c4ccccc43)C21 (configuration not stated),Decrease in MABP,Rattus norvegicus [6],40%
same,Decrease in MABP,Rattus norvegicus [17],19%
same,Decrease in MABP,Rattus norvegicus [9],25%
same,HR,Rattus norvegicus [22],Heart rate response was reported to reduce by 10-25% after 4 hr at a peroral dose of 1.0 mg/kg
same,Activity,Rattus norvegicus [23],Vasopressor response reversed
same,Activity,Rattus norvegicus [24],Vasopressor response reversed
same,Activity,Rattus norvegicus [5],Vasopressor response reversed
CCCCN1CCN(CC)C2CCn3c(c(C)c4ccccc43)C21.Cl.Cl (configuration not stated),Decrease in MABP,Rattus norvegicus [6],36%
same,Decrease in MABP,Rattus norvegicus [17],16%
same,Activity,Rattus norvegicus [23],Vasopressor response reversed
same,HR,Rattus norvegicus [4],Heart rate response was reported to reduce by 10-25% after 4 hr at a peroral dose of 10 mg/kg
same,Activity,Rattus norvegicus [5],Vasopressor response reversed
CCN1CCNC2CCn3c(c(C)c4ccccc43)C21 (configuration not stated),Decrease in MABP,Rattus norvegicus [6],14%
same,Activity,Rattus norvegicus [25],inactive
same,HR,Rattus norvegicus [4],Heart rate response was reported to reduce by 10-25% after 4 hr at a peroral dose of 10 mg/kg
CCN1CCN(C(C)C)C2CCn3c(c(C)c4cc(OC)ccc43)C21.Cl.Cl (configuration not stated),Decrease in MABP,Rattus norvegicus [16],8%
same,Decrease in MABP,Rattus norvegicus [19],43%
same,Decrease in MABP,Rattus norvegicus [11],33%
same,HR,Rattus norvegicus [20],Heart rate response was reported to reduce by 10-25% after 4 hr at a peroral dose of 5.0 mg/kg
same,Activity,Rattus norvegicus [26],Vasopressor response antagonized
